Tests used:
Type in all cases: functional, Neuron
[1] = Neuroprotection in Sprague-Dawley rat embryonic motor cortex neurons at 5 uM by MTT method
How it was run: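 Cultured neurons from embryonic day-19 Sprague-Dawley rat motor cortex, with compound alone and no neurotoxic agent added. Viability measured by MTT reduction, read as mitochondrial functional activity and number of cells present in culture. Neuroprotection expressed as % (NP), mean ± SEM of at least three independent experiments.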

[2] = Neuroprotection in Sprague-Dawley rat embryonic motor cortex neurons assessed as protection against 100 uM H2O2-induced neuronal death at 5 uM by MTT method
How it was run: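 Primary neurons cultured from embryonic day-19 Sprague-Dawley rat motor cortex. Cells were exposed to compound in the presence of H2O2 as the neurotoxic insult. Viability was read as MTT reduction, which reflects mitochondrial integrity and function and indicates the number of viable cells. Protection is given as mean ± SEM of at least three independent experiments.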

[3] = Neuroprotection in Sprague-Dawley rat embryonic motor cortex neurons assessed as protection against 100 uM glutamate-induced excitotoxicity at 5 uM by MTT method
How it was run: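 Primary cultures of motor cortex neurons from 19-day Sprague-Dawley rat embryos, challenged with glutamate as neurotoxic agent alongside the compound. Cell viability read by MTT reduction, taken as mitochondrial integrity and functional activity, reflecting the number of viable cells. Neuroprotection (NP) reported in %, as mean ± SEM from at least three independent experiments.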

C#CCN[C@@H]1C[C@@H](O)c2ccccc21
Activity [1]: 23.4% | Activity [2]: 14.5% | Activity [3]: 15.2%

C#CCN[C@@H]1C[C@H](O)c2ccccc21
Activity [1]: 0% | Activity [2]: 46.2% | Activity [3]: 0%

C#CCN(CC#C)[C@@H]1C[C@H](O)c2ccccc21
Activity [1]: -5% | Activity [2]: 17.8% | Activity [3]: 0%

C#CCN(CC#C)[C@@H]1C[C@@H](O)c2ccccc21
Activity [1]: -1% | Activity [2]: 19.6% | Activity [3]: -0.5%

C#CCN(CC#C)[C@@H]1C[C@H](OC(C)=O)c2ccccc21
Activity [1]: 0% | Activity [2]: 18.2% | Activity [3]: -1.5%

C#CCN(CC#C)[C@@H]1C[C@@H](OC(C)=O)c2ccccc21
Activity [1]: 0% | Activity [2]: 12.3% | Activity [3]: -0.5%

C#CCN(CC#C)[C@@H]1C[C@H](OC(=O)c2ccccc2)c2ccccc21
Activity [1]: -5.1% | Activity [2]: 16.4% | Activity [3]: 1.6%

C#CCN(CC#C)[C@@H]1C[C@@H](OC(=O)c2ccccc2)c2ccccc21
Activity [1]: 6.9% | Activity [2]: -5.8% | Activity [3]: -1.3%
